Results from ChEMBL document CHEMBL1129585, “Synthesis and biological activity of conformationally restricted analogs of milnacipran: (1S,2R)-1-phenyl-2-[(S)-1-aminopropyl]-N,N-diethylcyclopropanecarboxami de, an efficient noncompetitive N-methyl-D-aspartic acid receptor antagonist” (J Med Chem, 1996).

Legend:
[1] = target: Glutamate receptor ionotropic, NMDA 2C (Rattus norvegicus, UniProt Q00961); experiment: Concentration required to inhibit of N-methyl-D-aspartic acid (NMDA) receptor produced by oocytes; assay type: functional, cell-based, Oocyte
Method in brief: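 Xenopus oocytes were injected with whole-brain mRNA from 10-day-old Wistar rats, extracted by the guanidine/CsCl method. They were two-electrode voltage-clamped with electrodes filled with 3 M KCl. Currents were evoked by 30 µM NMDA plus 10 µM Gly in the presence of test compound at different concentrations. The read-out was block of the NMDA response, given as IC50 or percent inhibition.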

Glutamate NMDA receptor = experiment: Inhibition of [3H]-MK-801 binding to NMDA receptor from rat cerebral cortical synaptic membrane
[2] = target: Sodium-dependent serotonin transporter (Rattus norvegicus, UniProt P31652); experiment: Inhibition of [3H]-paroxetine binding on serotonin transporter of rat cerebral cortical synaptic membrane
Method in brief: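 Rat cerebral cortical synaptic membranes incubated with test agent at various concentrations, [³H]paroxetine 2 nM, in 50 mM Tris-HCl pH 7.4 with 120 mM NaCl and 5 mM KCl, 20 °C for 45 min. Stopped by rapid filtration on polyethylenimine-presoaked glass-fiber filters, washed with cold Tris-HCl. Bound radioactivity counted. Result given as Ki.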

Rattus norvegicus = organism: Rattus norvegicus; experiment: Ratio of 5 HT inhibition to NMDA receptor binding
[3] = target: Glutamate receptor ionotropic, NMDA 2C (Rattus norvegicus) (UniProt Q00961); experiment: (§1) Percentage inhibition of N-methyl-D-aspartic acid (NMDA) receptor produced by oocytes; assay type: functional, cell-based; settings: Xenopus laevis; Oocyte; concentration not given here
Method in brief: (§2)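 Xenopus oocytes injected with whole-brain mRNA from 10-day-old Wistar rats (guanidine/CsCl extraction), then two-electrode voltage-clamped with 3 M KCl-filled electrodes. Currents evoked by 30 µM NMDA plus 10 µM Gly with test agent present at different concentrations. Block of the NMDA response recorded as percent inhibition or IC50.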

[4] = target: Glutamate receptor ionotropic, NMDA 2C (Rattus norvegicus) (UniProt Q00961); experiment: as §1; assay type: cell-based; settings: Xenopus laevis; Oocyte; concentration not given here; method in brief: as §2

Sequence of Glutamate receptor ionotropic, NMDA 2C (Q00961 whole entry): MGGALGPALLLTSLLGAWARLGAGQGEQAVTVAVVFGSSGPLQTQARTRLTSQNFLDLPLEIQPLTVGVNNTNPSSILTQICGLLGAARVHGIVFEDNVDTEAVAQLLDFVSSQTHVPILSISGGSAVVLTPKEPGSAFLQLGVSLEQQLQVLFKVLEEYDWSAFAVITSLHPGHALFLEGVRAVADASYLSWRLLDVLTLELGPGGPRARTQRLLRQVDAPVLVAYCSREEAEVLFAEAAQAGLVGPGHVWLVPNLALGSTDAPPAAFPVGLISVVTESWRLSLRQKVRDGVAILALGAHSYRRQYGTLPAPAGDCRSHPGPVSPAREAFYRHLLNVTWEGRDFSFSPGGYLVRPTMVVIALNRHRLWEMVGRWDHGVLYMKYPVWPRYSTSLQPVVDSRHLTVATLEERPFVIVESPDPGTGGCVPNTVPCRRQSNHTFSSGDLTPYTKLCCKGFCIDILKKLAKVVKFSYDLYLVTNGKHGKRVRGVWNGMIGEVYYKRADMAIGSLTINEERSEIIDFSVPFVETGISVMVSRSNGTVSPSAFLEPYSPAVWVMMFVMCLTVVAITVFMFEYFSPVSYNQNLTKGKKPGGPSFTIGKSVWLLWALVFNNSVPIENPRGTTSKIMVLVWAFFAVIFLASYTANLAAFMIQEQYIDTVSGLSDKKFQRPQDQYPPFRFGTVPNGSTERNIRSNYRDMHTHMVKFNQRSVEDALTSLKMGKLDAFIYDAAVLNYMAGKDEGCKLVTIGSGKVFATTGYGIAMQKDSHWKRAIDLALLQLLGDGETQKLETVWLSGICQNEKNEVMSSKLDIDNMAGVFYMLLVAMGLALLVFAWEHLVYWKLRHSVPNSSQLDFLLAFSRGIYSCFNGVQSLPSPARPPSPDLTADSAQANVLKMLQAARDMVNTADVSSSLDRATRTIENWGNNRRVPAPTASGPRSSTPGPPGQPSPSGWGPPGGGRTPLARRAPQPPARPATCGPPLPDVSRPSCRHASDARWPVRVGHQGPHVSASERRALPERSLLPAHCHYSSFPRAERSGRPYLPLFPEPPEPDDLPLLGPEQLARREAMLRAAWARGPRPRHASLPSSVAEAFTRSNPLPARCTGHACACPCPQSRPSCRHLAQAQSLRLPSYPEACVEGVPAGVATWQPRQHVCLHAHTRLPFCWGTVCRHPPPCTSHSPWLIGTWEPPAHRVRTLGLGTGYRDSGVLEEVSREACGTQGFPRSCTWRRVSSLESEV
Sequence of Sodium-dependent serotonin transporter (P31652 whole entry): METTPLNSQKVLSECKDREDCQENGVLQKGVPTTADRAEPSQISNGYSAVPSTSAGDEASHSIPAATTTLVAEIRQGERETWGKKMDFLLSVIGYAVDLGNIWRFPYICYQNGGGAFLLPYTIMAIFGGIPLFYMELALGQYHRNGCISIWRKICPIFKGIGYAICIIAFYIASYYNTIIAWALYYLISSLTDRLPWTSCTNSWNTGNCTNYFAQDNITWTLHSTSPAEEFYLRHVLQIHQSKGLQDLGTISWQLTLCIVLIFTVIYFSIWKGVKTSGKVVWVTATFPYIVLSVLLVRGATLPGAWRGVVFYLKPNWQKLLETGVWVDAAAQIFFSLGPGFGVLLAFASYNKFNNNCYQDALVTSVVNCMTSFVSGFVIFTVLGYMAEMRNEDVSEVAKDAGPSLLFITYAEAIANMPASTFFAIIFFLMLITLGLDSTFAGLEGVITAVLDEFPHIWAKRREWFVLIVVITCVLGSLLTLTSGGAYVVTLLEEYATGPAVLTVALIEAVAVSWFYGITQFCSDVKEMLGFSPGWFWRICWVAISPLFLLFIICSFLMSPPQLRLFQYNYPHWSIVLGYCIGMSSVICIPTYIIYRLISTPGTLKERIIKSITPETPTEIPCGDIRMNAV
Sequence of Glutamate receptor ionotropic, NMDA 2C (Rattus norvegicus) (Q00961 20-1237 limits assumed): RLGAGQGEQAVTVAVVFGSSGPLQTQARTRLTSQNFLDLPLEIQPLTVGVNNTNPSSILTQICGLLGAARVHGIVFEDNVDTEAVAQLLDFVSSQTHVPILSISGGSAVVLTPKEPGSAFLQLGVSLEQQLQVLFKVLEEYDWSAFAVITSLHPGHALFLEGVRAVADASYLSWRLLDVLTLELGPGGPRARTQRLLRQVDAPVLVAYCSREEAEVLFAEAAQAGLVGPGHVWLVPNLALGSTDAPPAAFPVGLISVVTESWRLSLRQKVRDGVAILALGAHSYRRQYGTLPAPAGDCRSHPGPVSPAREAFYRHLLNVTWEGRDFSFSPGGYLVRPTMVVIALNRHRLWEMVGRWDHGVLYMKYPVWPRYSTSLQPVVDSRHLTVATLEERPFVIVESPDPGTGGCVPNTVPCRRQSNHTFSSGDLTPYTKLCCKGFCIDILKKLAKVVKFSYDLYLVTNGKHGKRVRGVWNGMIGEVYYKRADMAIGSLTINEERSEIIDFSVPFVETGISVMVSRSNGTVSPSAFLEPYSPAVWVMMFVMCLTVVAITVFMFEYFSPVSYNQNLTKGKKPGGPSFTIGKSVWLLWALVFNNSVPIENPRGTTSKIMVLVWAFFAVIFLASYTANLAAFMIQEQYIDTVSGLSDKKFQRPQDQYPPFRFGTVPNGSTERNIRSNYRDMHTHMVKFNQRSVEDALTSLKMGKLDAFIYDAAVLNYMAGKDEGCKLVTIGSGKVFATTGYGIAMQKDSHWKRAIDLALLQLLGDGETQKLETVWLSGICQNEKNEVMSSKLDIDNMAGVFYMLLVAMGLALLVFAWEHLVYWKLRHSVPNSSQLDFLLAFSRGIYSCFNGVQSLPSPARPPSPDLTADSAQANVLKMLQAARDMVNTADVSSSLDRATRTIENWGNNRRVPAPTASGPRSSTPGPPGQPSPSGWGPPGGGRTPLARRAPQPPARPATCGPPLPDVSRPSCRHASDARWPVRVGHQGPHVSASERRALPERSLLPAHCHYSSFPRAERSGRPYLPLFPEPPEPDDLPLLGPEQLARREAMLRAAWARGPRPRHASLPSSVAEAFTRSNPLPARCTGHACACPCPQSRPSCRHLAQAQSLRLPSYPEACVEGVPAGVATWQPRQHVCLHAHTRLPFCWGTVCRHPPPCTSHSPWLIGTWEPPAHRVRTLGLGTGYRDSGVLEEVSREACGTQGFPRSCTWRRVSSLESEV

| SMILES | IC50 (Glutamate NMDA receptor) | Ki [2] | further results |
| --- | --- | --- | --- |
| CCC(N)[C@@H]1C[C@@]1(C(=O)N(CC)CC)c1ccccc1 (stereo in doubt; 2b) | 0.2 µM | 24 µM | IC50 [1]: 2.2 µM |
| CCN(CC)C(=O)[C@@]1(c2ccccc2)C[C@H]1C(N)c1ccccc1 (some centres not stated) | 17 µM | > 100 µM | Selectivity index (Rattus norvegicus): > 5.9 |
| CCC(N)[C@@H]1C[C@@]1(C(=O)N(CC)CC)c1ccccc1 (stereo in doubt; 3b) |  | > 100 µM |  |
| c1ccc(C2(N3CCCCC3)CCCCC2)cc1 [PHENCYCLIDINE] | 0.0098 µM |  |  |
| CCN(CC)C(=O)[C@@]1(c2ccccc2)C[C@H]1C(C)N (stereo in doubt; 3a) | 6.5 µM | 2.4 µM |  |
| CCC(N)[C@H]1C[C@]1(C(=O)N(CC)CC)c1ccccc1 (stereo in doubt; form 1) |  | > 100 µM | IC50 [1]: 39 µM |
| CCN(CC)C(=O)[C@@]1(c2ccccc2)C[C@H]1CN [LEVOMILNACIPRAN] |  | 0.0085 µM | inhibition [3]: 53% |
| CCN(CC)C(=O)[C@]1(c2ccccc2)C[C@@H]1C(C)N (stereo in doubt; form 2) | 19 µM | 0.17 µM |  |
| C[C@]12N[C@H](Cc3ccccc31)c1ccccc12 |  |  | inhibition [4]: 98% |
| CCN(CC)C(=O)[C@]1(c2ccccc2)C[C@@H]1C(C)N (stereo in doubt; form 1) |  | > 100 µM |  |
| CCN(CC)C(=O)[C@@]1(c2ccccc2)C[C@H]1C(C)N (stereo in doubt; 2a) | 0.35 µM | 0.014 µM | IC50 [1]: 2.3 µM |
| CCC(N)[C@H]1C[C@]1(C(=O)N(CC)CC)c1ccccc1 (stereo in doubt; form 2) |  | > 100 µM |  |
| CCN(CC)C(=O)[C@@]1(c2ccccc2)C[C@H]1C(N)CC(C)C (some centres not stated) | 4.2 µM | > 100 µM | Selectivity index (Rattus norvegicus): > 24 |
| CCCC(N)[C@@H]1C[C@@]1(C(=O)N(CC)CC)c1ccccc1 (some centres not stated) | 1 µM | 37 µM | Selectivity index (Rattus norvegicus): 37 |
| CNC1(c2ccccc2Cl)CCCCC1=O (configuration not stated) [KETAMINE] | 0.61 µM |  |  |
| C=CC(N)[C@@H]1C[C@@]1(C(=O)N(CC)CC)c1ccccc1 (some centres not stated) | 0.16 µM | 0.023 µM | Selectivity index (Rattus norvegicus): 0.14 |
